The species entered for test [1] is Mus musculus. Put plainly: Analgesic activity tested by phenylquinone induced writhing test in mice. The format is functional. In general terms: In writhing tests, fewer writhes than in controls are read as antinociception.
Test [2] deals with T1, Prostaglandin E synthase (Bos taurus) (UniProt Q95L14).
T1 sequence (whole entry): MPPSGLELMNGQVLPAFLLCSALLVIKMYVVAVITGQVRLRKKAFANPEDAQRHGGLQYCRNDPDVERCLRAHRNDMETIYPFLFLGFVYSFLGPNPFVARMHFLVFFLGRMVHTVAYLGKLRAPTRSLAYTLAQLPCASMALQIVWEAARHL
Put plainly: Ability to inhibit prostaglandin synthetase ([3H]PGE2 synthesis) from [3H]arachidonic acid in bovine seminal vesicles. Summed up:
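Formation of [³H]-PGE₂ was measured at no fewer than four compound concentrations, each run in duplicate. ID₅₀, the dose expected to give 50% inhibition of prostaglandin synthesis, was read from dose-response lines.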

For test [3], the system named is Mus musculus. Put plainly: Compound was tested orally for its ability to induce gastric lesions in fasted mice (8-animals per group). It is filed as functional. As to conditions: Stomach, po. In outline:
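Male mice (eight per group) fasted overnight, then dosed orally. Killed 4 h later; stomachs removed, stretched and examined for bleeding mucosal erosions. ED50 is the dose expected to cause observable mucosal damage in 50% of animals, calculated from dose-response lines.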

In brackets after ≈: the same amount, converted by molar mass.

On to `O=C(c1ccccc1)c1cc(Cl)cc2c1S(=O)(=O)CC2C(=O)O` (stereo not given), for which, in the test listed under Mus musculus [1], the ED50 is > 5 mg/kg. Besides, in test [2], the ID50 was > 50 µg/mL.

`O=C(c1ccccc1)c1cc(Cl)cc2c1SCC2C(=O)O` (stereo not given): the ED50 turned out to be 0.8 mg/kg in the test filed under Mus musculus [1] and 23 mg/kg in the test on Mus musculus [3]. The ID50 in test [2] was determined as 0.8 µg/mL (≈ 2.51 µM).

On to `O=C(c1ccccc1)c1cc(Cl)cc2c1[S+]([O-])CC2C(=O)O` (stereo not given), for which the ED50 in the test listed under Mus musculus [1] was > 5 mg/kg. The ID50 in test [2] was > 50 µg/mL.

For `O=C(c1ccccc1)c1cc(Br)cc2c1OCC2C(=O)O` (stereo not given), the ED50 in the test filed under Mus musculus [1] is > 5 mg/kg.

As to `O=C(c1ccccc1)c1cccc2c1COC2C(=O)O` (stereo not given), the ED50 in the test filed under Mus musculus [1] was > 16 mg/kg. The ID50 in test [2] was found to be 5 µg/mL (≈ 18.6 µM).

Consider `O=C(c1ccccc1)c1cccc2c1SCC2C(=O)O` (stereo not given), for which the ED50 in the test listed under Mus musculus [1] is 0.6 mg/kg; with Mus musculus [3], 13 mg/kg. Also, the ID50 in test [2] came out at 1.2 µg/mL (≈ 4.22 µM).

The molecule `O=C(c1ccccc1)c1cc(F)cc2c1OCC2C(=O)O` (stereo not given) gave an ED50 in the test listed under Mus musculus [1] of 2.9 mg/kg.

As to `O=C(c1ccccc1)c1cc(Cl)cc2c1OCC2C(=O)O` (stereo not given), the values for the ED50 in the test filed under Mus musculus [1] and with Mus musculus [3] were 0.8 mg/kg and 150 mg/kg, respectively. Moreover, the ID50 in test [2] worked out at 0.25 µg/mL (≈ 0.826 µM).

Consider `Cc1cc(C(=O)c2ccccc2)c2c(c1)C(C(=O)O)CO2` (stereo not given), for which it took a dose of 1.9 mg/kg to reach the 50% effect level in the test listed under Mus musculus [1] (ED50). This molecule yielded an ID50 in test [2] of 2 µg/mL (≈ 7.08 µM).

As to `O=C(c1ccc(Cl)cc1)c1cc(Cl)cc2c1OCC2C(=O)O` (stereo not given), the ED50 in the test filed under Mus musculus [1] is > 4 mg/kg.

In the test filed under Mus musculus [1], `COC(=O)C1COc2c(C(=O)c3ccccc3)cc(Cl)cc21` (stereo not given) registered an ED50 of 13 mg/kg.

As to `O=C(c1ccccc1)c1ccc2c(c1)C(C(=O)O)CS2` (stereo not given), the ED50 in the test filed under Mus musculus [1] was > 10 mg/kg.

With `O=C(c1cccs1)c1cc(Cl)cc2c1OCC2C(=O)O` (stereo not given), the ED50 in the test listed under Mus musculus [1] was > 4 mg/kg.

Take `O=C(c1ccccc1)c1cc(Br)cc2c1SCC2C(=O)O` (stereo not given): the 50% effect level in the test filed under Mus musculus [1] (ED50) was put at a dose of 1.3 mg/kg. In test [2], this molecule returned an ID50 of 1.4 µg/mL (≈ 3.85 µM).

As to `Cc1cc(CC(=O)O)n(C)c1C(=O)c1ccc(Cl)cc1` [ZOMEPIRAC], the results for the ED50 in the test filed under Mus musculus [1] and with Mus musculus [3] were 0.6 mg/kg and 8 mg/kg, respectively. The ID50 in test [2] was determined as 0.6 µg/mL (≈ 2.06 µM).

`O=C(c1ccccc1)c1cccc2c1OCC2C(=O)O` (stereo not given) showed an ED50 in the test filed under Mus musculus [1] of 2.8 mg/kg. This molecule came in with an ID50 in test [2] of 0.7 µg/mL (≈ 2.61 µM).

What is called ED50 is the dose at which the effect has come halfway, by size or by number of responders. Lower therefore signals greater potency.
